# Data from ChEMBL document CHEMBL1155859, “Synthesis of hydantoin analogues of (2S,3R,4S)-4-hydroxyisoleucine with insulinotropic properties” (Bioorg Med Chem Lett, 2008).
# Active and inactive are the calls of the source. No cut-off for these calls is given here.
# Columns and labels:
# [1] = Increase in insulin secretion in Sprague-Dawley rat pancreas assessed per Langerhans islet; assay type: functional
# Outline: (§1)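 Islets from male Sprague-Dawley rats (360–390 g) are digested with collagenase XI (2.5 mg/ml, HBSS, 35 min, 37 °C), purified on a Histopaque gradient and handpicked. They are pre-incubated 60 min at 37 °C, 5% CO2, in KRB with 8.3 mM glucose. Medium insulin is measured by ELISA in pg/islet/h (n = 6–12) against untreated basal.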
# [2] = Increase in insulin secretion in Sprague-Dawley rat pancreatic Langerhans islets at 200 uM; assay type: functional; outline: as §1
# [3] = Increase in insulin secretion in Sprague-Dawley rat pancreas at 75 uM assessed per Langerhans islet; assay type: functional; outline: as §1
# [4] = species on record: Rattus norvegicus; experiment: Increase in insulin secretion in Sprague-Dawley rat pancreatic Langerhans islets below 25 uM; assay type: functional; outline: as §1
# [5] = Lactone formation at pH 1 after 1 hr; conditions: buffer, pH 1, 1 h
# [6] = Lactone formation at pH 1 after 4 hrs; conditions: buffer, pH 1, 4 h
# [7] = Increase in insulin secretion in Sprague-Dawley rat pancreatic Langerhans islets at 25 uM; assay type: functional; outline: as §1
Structure (SMILES),Activity [1],Activity [2],Activity [3],Activity [4],Lactone formation [5],Lactone formation [6],Activity [7]
CCOc1cc(CC(=O)N[C@@H](CC(C)C)c2ccccc2N2CCCCC2)ccc1C(=O)O [REPAGLINIDE],100 pg/h,100%,–,–,–,–,–
C[C@@H]([C@H](C)O)[C@H](N)C(=O)O,45 pg/h,–,100 pg/h,inactive,10%,32%,–
C[C@@H]([C@H](C)O)[C@H]1NC(=O)NC1=O,100 pg/h,–,–,–,–,–,120%
C[C@@H]([C@H](C)O)[C@@H]1NC(=O)NC1=O,100 pg/h,–,–,–,–,–,–
